# From PubChem BioAssay
# Compounds with a hit are over-represented: about 2.2% of the library has one in this group of screens.
# LMPTP inh = blocks human LMPTP phosphatase | P24666 | recombinant LMPTP-A, OMFP fluorogenic substrate, fluorescence intensity | inhibition, % at 20 µM | hit rate 0.22% among 360,000 | AID 651560;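 active = compounds that cut the enzyme signal by at least half of the control window in the single-dose screen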;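 also: plate controls were DMSO wells with enzyme plus substrate for no effect and substrate without enzyme for full effect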
#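 material = LMPTP-A | quantity = 0.625 nM enzyme | reagent = OMFP substrate, 400 µM final | buffer or medium = Bis-Tris pH 6.0, DTT, detergent | detection = endpoint fluorescence intensity from OMFP dephosphorylation | dosing = single 20 µM dose | read-out basis = % inhibition relative to no-enzyme and uninhibited control wells | control set = no-enzyme and uninhibited controls | timing = 50 min at room temperature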
# DNMT1 block = DNMT1 (human) enzyme inhibition; hit rate 0.83% among 360,000; P26358; inhibition (reported as % activation of signal), % at 10 µM; DNMT1 molecular beacon, Hinp1I cleavage, fluorescence; in the data active = inhibition above about 50%
# SUMO1-SIM PPI = SUMO1-SIM interaction modulation; SUMO1 binding to a labelled peptide, TR-FRET, 1 h; inhibition, % at 20 µM; hit rate 0.33% among 360,000; AID 602429; in the data active = inhibition above about 37%
# Target sequence (P63165 whole entry, looked up): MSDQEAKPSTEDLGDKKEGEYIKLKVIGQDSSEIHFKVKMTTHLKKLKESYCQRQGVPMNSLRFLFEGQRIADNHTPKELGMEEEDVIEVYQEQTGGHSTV
# GRK2 aptamer HTS = human GRK2 inhibition via aptamer displacement | P25098 | bead flow cytometry, FAM-aptamer displacement from GRK2 | inhibition of aptamer binding, % at 10 µM | hit rate 0.59% among 330,000 | AID 488847;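 active = inhibition of aptamer binding above 40%, roughly 3 SD of noise, on plates passing a quality check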;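 also: median bead fluorescence of bound FAM aptamer so fluorescent compounds give negative values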
# Target sequence (P25098 whole entry, looked up): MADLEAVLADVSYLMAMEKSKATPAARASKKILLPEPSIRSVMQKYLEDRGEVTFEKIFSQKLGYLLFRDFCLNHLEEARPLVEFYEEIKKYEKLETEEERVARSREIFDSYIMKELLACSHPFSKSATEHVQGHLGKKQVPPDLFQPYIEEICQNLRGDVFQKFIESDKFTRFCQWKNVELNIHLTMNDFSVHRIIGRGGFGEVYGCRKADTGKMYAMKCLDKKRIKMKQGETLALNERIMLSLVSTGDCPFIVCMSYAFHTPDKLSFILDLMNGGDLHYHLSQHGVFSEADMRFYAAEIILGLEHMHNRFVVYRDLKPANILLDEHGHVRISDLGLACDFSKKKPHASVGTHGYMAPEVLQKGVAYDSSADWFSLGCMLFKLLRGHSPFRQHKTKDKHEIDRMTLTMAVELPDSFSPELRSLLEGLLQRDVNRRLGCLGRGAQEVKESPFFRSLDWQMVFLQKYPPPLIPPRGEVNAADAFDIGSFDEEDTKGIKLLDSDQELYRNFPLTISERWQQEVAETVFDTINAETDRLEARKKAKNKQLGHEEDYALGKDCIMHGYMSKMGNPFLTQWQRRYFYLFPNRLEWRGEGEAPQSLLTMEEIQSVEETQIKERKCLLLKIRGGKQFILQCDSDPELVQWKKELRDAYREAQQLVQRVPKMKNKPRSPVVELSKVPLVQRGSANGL
# Scp1 inh = blocks human Scp-1 phosphatase activity; Recombinant Scp1, phosphopeptide, malachite green phosphate absorbance; inhibition, % at 20 µM; hit rate 0.88% among 340,000; AID 493091;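 active = inhibition above about 50% at 20 µM, limit read from the data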;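 also: plate controls were DMSO wells with enzyme for no effect and wells lacking enzyme for full effect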
#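 assay system = SCP-1 phosphatase catalytic domain, residues 76-261 | buffer or medium = 50 mM Tris acetate pH 5.5, 0.005% Tween-20, 10 mM MgCl2 | incubation = enzyme reaction 45 min at room temperature, colour 5 min, stabilisation 30 min | signal = Phosphate-binding colour reagent, absorbance read at 630 nm | measure = % inhibition at 20 µM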
# STEP inh = inhibitors of human striatal-enriched phosphatase STEP; recombinant STEP, OMFP fluorogenic substrate, fluorescence; hit rate 0.25% among 360,000; AID 588621; P54829; inhibition, % at 20 µM;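 active = inhibition at 20 µM, scaled per plate between control wells, above about 37%, limit read from the data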;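 also: 0% = DMSO with enzyme and substrate and 100% = substrate only without enzyme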
#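 Measure: Control-normalized % inhibition with plate pattern correction | Test system: STEP phosphatase, cell-free reaction | Medium: pH 6.0 Bis-Tris with DTT and Tween 20 | Technique: Fluorescence, 480/540 nm | Times: Reaction 20 min, ambient temperature | Doses: Single compound dose of 20 µM, 1% DMSO final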
# Scp-1 conf = confirmation of human Scp-1 phosphatase inhibitors | inhibition, % at 20 µM | shares compounds with Scp1 inh | recombinant SCP-1 catalytic domain, phosphate release, malachite green absorbance | AID 540281 | hit rate 61% among 2,500;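 also: plate controls were DMSO with enzyme for no effect and buffer wells lacking enzyme for full effect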
# MG interference = counter-screen for Scp-1 inhibitors: colorimetric interference; Colorimetric interference counterscreen, malachite green absorbance 630 nm; apparent inhibition (interference), % at 20 µM; 2,500 tested, under 10 active; AID 540313; shares compounds with Scp1 inh;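 also: compounds added after enzyme reaction finished so only phosphate colour detection is probed; plate controls were DMSO wells with completed Scp-1 reaction for no effect and substrate wells lacking enzyme for full effect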
# Scp-1 Tm shift = binds human Scp-1, shifting its melting temperature. shares compounds with Scp1 inh. hit rate 25% among 1,500. AID 540329. thermal shift relative to vanadate control, % at 40 µM. Recombinant SCP1, Sypro Orange thermal shift Tm;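 active = substances whose mean melting-temperature shift, as a percentage of the reference inhibitor's shift, reaches about 5.3%, limit read from the data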;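 also: 0% = Tm of DMSO wells and 100% = Tm with sodium orthovanadate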
# An asterisk follows results filed as active; x = no result given; ! = repeats disagree.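 The calls were made as follows, unless noted: active = inhibition of at least 30% at 20 µM; inactive = the rest.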
SMILES,LMPTP inh,DNMT1 block,SUMO1-SIM PPI,GRK2 aptamer HTS,Scp1 inh,STEP inh,Scp-1 conf,MG interference,Scp-1 Tm shift
Cc1cccc2cc(/C=N/NC(=O)c3ccccc3O)c(Cl)nc12,11.9,10.0,1.5,0.0,95.4*,4.3,72.7*,-19.2,3.7
COc1ccccc1NC(=O)CSc1sc2c(O)cc(=O)[nH]c2c1C#N,21.9,9.7,13.1,5.0,77.3*,8.2,32.6*,-14.0,12.6*
Cc1ccc2[nH]c3c(=O)n(CC(=O)NCc4ccco4)ncc3c2c1,5.8,24.0,5.8,0.0,52.0*,-0.6,4.2,-13.4,x
CC1(C)CN(C2CCCCC2)C(=O)[C@H]1CC(=O)Nc1ccc(Br)cc1,0.9,3.5,4.5,x,x,-0.9,x,x,x
CC(NC(=O)CCC(=O)Nc1ccccc1O)c1ccccc1 (stereo not drawn),-1.8,-2.6,1.8,2.0,-10.8,2.9,x,x,x
COc1cccc(/C=C2/NC(=O)N(CC(=O)Nc3ccc(C)cc3)C2=O)c1OCc1cccc(C(=O)O)c1,1.5,0.8,-30.8,6.0,79.2*,11.0,71.5*,-19.7,-0.9
CCOc1ccc(Cl)cc1-c1cc(C(=O)NCc2cccc(C(F)(F)F)c2)[nH]n1,2.3,-14.1,5.2,x,x,-5.6,x,x,x
Clc1ccc(Sc2oc(/C=N/n3cnnc3)cc2Br)cc1,-0.3,1.6,-11.8,0.0,98.1*,0.1,-15.4,-15.3,x
CCCCn1nnnc1C(c1cc2ccccc2o1)N1CCN(c2ccncc2)CC1 (stereo not drawn),2.1,x,-2.5,x,x,x,x,x,x
COc1ccc(NC(=O)CSc2sc3c(O)cc(=O)[nH]c3c2C#N)c(OC)c1,55.6*,24.4,18.4,7.0,64.4*,21.0,67.8*,-9.0,7.8*
COc1ccc(S(=O)(=O)N2CCC[C@H]2C(=O)N2CCC[C@H]2C(=O)N[C@@H](C)c2ccccc2)cc1C,-0.8,x,3.8,x,x,x,x,x,x
CC(C)C[C@@H](CNCC(=O)[C@H](Cc1ccccc1)NC(=O)c1[nH]cnc1C(=O)N[C@@H](C)CN)NC(=O)c1nc[nH]c1C(=O)N[C@@H](C)C(=O)O,-3.3,11.4,0.7,x,1.0,2.4,x,x,x
COc1ccc(CCN2C(=O)COc3ccccc3C2C(=O)NC(C)(C)C)cc1OC (stereo not drawn),-0.3,x,5.9,x,x,x,x,x,x
COc1cccc(C(C)(O)c2nc(-c3cnn(C)c3)cs2)c1 (stereo not drawn),-1.6,3.0,2.8,x,x,2.4,x,x,x
CCN(CC(=O)NC1CCCCC1)S(=O)(=O)c1ccc(Cl)cc1,1.2,4.5,1.1,0.0,63.5*,0.6,-8.4,-6.2,x
CC(C)(C)OC(=O)Nc1ccccc1-n1nnnc1C(C(=O)c1ccc(F)cc1)N1CCOCC1 (stereo not drawn),-2.1,x,-7.9,x,x,x,x,x,x
O=C(N/N=C/C(Cl)=C/c1ccc([N+](=O)[O-])cc1)C(=O)Nc1ccc(C(=O)O)cc1,22.4,46.4,3.3,0.0,85.4*,34.3,62.3*,-16.2,-2.8
O=C(COc1ccc2ccccc2c1)NNC(=O)c1ccc([N+](=O)[O-])cc1,21.4,9.9,-8.8,0.0,53.7*,13.6,73.9*,-6.5,7.2*
Cc1cc(C(=O)O)ccc1-c1ccc(/C=C2\NC(=O)N(Cc3ccccc3Cl)C2=O)o1,2.9,63.8*,18.7,31.0,64.9*,2.1,74.6*,-0.2,9.3*
O=C(Oc1ccc(/C=N/NC(=O)c2ccccc2O)cc1)c1ccccc1,2.5,-5.6,0.2,0.0,82.0*,-0.7,70.0*,-5.4,-8.3
COc1ccc(-c2ccc3oc(-c4ccc(OC)cc4)c(C#CC4(O)CCCCC4)c3c2)cc1,5.1,-13.1,7.0,1.0,72.6*,0.1,41.5*,-25.7,-2.2
CC(=O)N1N=C(c2ccccc2)CC1c1cccs1 (stereo not drawn),-1.0,3.0,-3.6,0.0,-12.3,0.9,x,x,x
O=C(CSc1n[nH]c(=O)[nH]c1=O)Nc1cccc(S(=O)(=O)N2CCOCC2)c1,-1.9,-5.2,1.4,5.0,2.6,0.9,x,x,x
CCCS(=O)(=O)NC(=O)C1(C)CCCN(C(=O)c2ccc(F)cc2Cl)C1 (stereo not drawn),-2.3,2.0,0.4,x,x,-4.1,x,x,x
O=C(Nc1ccc(F)cc1)c1cccc(N2C(=O)c3ccccc3C2=O)c1,1.5,-0.5,20.9,0.0,81.7*,13.3,55.4*,-5.2,-2.9
SMILES,LMPTP inh,DNMT1 block,SUMO1-SIM PPI,GRK2 aptamer HTS,Scp1 inh,STEP inh,Scp-1 conf,MG interference,Scp-1 Tm shift
O=C(CN1C(=O)c2ccccc2C1=O)NN1C(=O)c2ccccc2C1=O,4.1,5.8,0.2,1.0,55.5*,0.9,-16.3,-13.4,x
Cc1cc(C)c2c(N)c(C(=O)c3ccc(Cl)c(Cl)c3)sc2n1,61.8*,-0.5,-5.0,0.0,79.5*,18.8,10.0,-7.6,x
COC(=O)CCCC[C@@H]1O[C@H](CCc2ccccc2)CC2=C1C(=O)OC(C)(C)O2,0.1,x,7.4,x,x,x,x,x,x
COc1cc(C=NNc2ccc(S(=O)(=O)Nc3ccccc3C(=O)O)cc2[N+](=O)[O-])ccc1O,5.3,-11.1,39.3,1.0,-4.8,3.3,x,x,x
COC(=O)C1=CN(c2ccc3c(c2)OCO3)C(N)=C(C#N)C1c1ccc(-c2ccccc2)cc1 (stereo not drawn),0.1,x,-8.3,x,x,x,x,x,x
COc1ccc(NC(=O)C2(C)CCN2Cc2cccc(OC)c2F)cc1OC (stereo not drawn),0.5,-1.2,-0.9,x,x,-1.7,x,x,x
N#C/C(=C\c1ccc(OC(=O)c2cccs2)cc1)c1nc2ccccc2[nH]1,3.5,-4.0,-8.0,0.0,51.5*,0.4,82.5*,-1.3,3.2
Cc1cc2c(cc1C)-n1nnnc1C(N(C)CCc1ccccc1)C(=O)N2 (stereo not drawn),-0.2,x,5.5,x,x,x,x,x,x
CC(=O)NC(C)(c1ccccc1)c1nc(-c2ccc(S(C)(=O)=O)cc2)cs1 (stereo not drawn),0.0,2.0,0.9,x,x,-1.0,x,x,x
Cn1c(SCC(=O)Nc2ncc(C(F)(F)F)cc2Cl)nnc1-c1ccc(Cl)cc1,-3.0,0.2,1.4,0.0,61.6*,0.1,18.9,2.0,x
COC(=O)C1=CN(c2ccc(N3CCOCC3)cc2)C(N)=C(C#N)C1c1cccc(F)c1 (stereo not drawn),-0.2,x,-51.5,x,x,x,x,x,x
O=C1c2cccnc2-c2ncccc21,-0.8,0.5,-32.9,0.0,7.1,4.2,x,x,x
O=C(NC1CCCCC1)C1c2ccccc2OCC(=O)N1Cc1ccco1 (stereo not drawn),-0.6,x,-3.9,x,x,x,x,x,x
CC(C)NC(=O)C1(C)CCN1C(=O)c1ccccc1 (stereo not drawn),-1.3,-0.5,2.3,x,x,-3.6,x,x,x
